Bioassay records deposited in PubChem by several laboratories.
p47phox inh: p47phox/p22phox peptide binding inhibitors, primary screen, biochemical, uHTS, NADPH oxidase regulatory subunit | Neutrophil cytosol factor 1 (Homo sapiens), P14598 | fluorescence polarization, 2 h | inhibition, % at 24.7 µM | 0.53% of 220,000 active | AID 1274, 2008;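 active means inhibition above about 30%, limit read from the data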
Target sequence (P14598 whole entry, looked up): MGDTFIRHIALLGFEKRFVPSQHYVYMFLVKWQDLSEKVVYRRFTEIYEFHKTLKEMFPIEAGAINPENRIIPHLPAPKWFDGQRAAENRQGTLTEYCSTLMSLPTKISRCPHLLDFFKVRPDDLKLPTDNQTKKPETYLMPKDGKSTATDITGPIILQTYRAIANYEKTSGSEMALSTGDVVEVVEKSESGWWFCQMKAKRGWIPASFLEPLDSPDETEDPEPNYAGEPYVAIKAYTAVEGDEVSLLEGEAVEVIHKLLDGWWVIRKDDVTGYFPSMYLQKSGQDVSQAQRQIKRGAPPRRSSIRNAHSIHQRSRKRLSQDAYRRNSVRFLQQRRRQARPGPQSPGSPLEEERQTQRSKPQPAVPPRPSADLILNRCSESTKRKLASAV
RAM network inh: inhibitors of the yeast RAM network, primary screen, dse1pr::URA3 reporter, 5-FOA selection; inhibition, % at 50 µM; 1.8% of 190,000 active; S. cerevisiae dse1pr::URA3 reporter, 5-FOA growth OD615, 2 d; analog-sensitive cbk1-as2 kinase mutant strain; AID 868, 2007;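 active means inhibition above a set limit, 3 SD over mean compound inhibition, cut at about 8.4% in these data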;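 further: inhibition rescues growth on 5-FOA so higher OD means more RAM inhibition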
WT yeast gro inh: growth inhibition of WT strain, primary screen, mitochondrial fusion inhibitor project, WT and mutant strains, chemical genetic; mitochondrial fusion phenotypic screen; 2.1% of 190,000 active; inhibition, % at 10 µM; in the data active means inhibition above about 58%; tested in S. cerevisiae
Hck-Nef inh: inhibitors of Nef-activated human Hck kinase, primary screen, biochemical, Z-Lyte FRET, 384-well, Hck-YEEI; Recombinant Hck-YEEI plus Nef, Z-Lyte FRET kinase assay; Tyrosine-protein kinase HCK (Homo sapiens), P08631; inhibition, % at 20 µM; AID 463187, 2010; 0.68% of 220,000 active;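 active means Hck-Nef kinase inhibition above about 50%, limit read from the data; inactive means inhibition below that limit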
Biofilm kill mix: clotrimazole potentiators killing C. albicans biofilm, primary screen, 4-compound mixtures; C. albicans biofilm persisters + clotrimazole, fluorescence viability; primary screen in compound mixtures of four per well; 0.02% of 120,000 active; inhibition, % at 7.6 µM;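 active means inhibition above 30.3% in the primary screen of four-compound pools, then above 30% when the compound was retested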;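 further: compounds exposed to preformed 24 h biofilms for 48 h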
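System: C. albicans CAF4-2 wild-type biofilms; Medium: RPMI/MOPS medium, pH 7.0; Reagent: Clotrimazole, 50 µg/mL; Times: biofilm formation 24 h, compound exposure 48 h, 37 °C; Detection: 2-h Alamar Blue fluorescence, 535/590 nm excitation/emission; Evaluation: percent inhibition of biofilm viability.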
Arbovirus anti: antivirals against arbovirus infection, primary screen, cell-based, full library, 10K replicate subset; arbovirus infection cell-based antiviral screen; inhibition, % at 10 µM; 0.37% of 200,000 active; in the data active means inhibition above about 30%
Numbers stand for hits; n = inactive; x = not tested or not shown; ! = repeats disagree. Sampled rows, rich in hits. Any-hit rate of the full collection: about 4.6%.

SMILES | p47phox inh | RAM network inh | WT yeast gro inh | Hck-Nef inh | Biofilm kill mix | Arbovirus anti
CO/N=C\c1cc(C(=O)c2ccc(Cl)cc2Cl)cn1C | n | n | 60 | n | n | n
CC(=O)c1ccc(-n2nnnc2SCC(=O)Nc2cccc(NC(=O)c3ccco3)c2)cc1 | n | n | 73.0 | n | x | n
COCCNC(=O)c1cccc(Nc2nc(-c3ccccc3)c3cc(Cl)ccc3n2)c1 | n | n | 61 | n | n | n
C=CCn1c(SCC(=O)NC)nc2sc3c(c2c1=O)CCC3 | n | n | n | n | x | n
CC(C)NC(=O)COC(=O)C1CSC2(c3ccc(Br)cc3)CCC(=O)N12 (stereo not given) | n | n | n | n | n | n
Cn1nnnc1SCc1nnc(-c2ccccc2Br)o1 | n | n | n | n | x | n
CCCCNC(=O)c1cc2n(n1)C(C(F)(F)F)CC(c1ccccc1)N2 (stereo not given) | 57 | n | n | n | x | n
CC(=O)Nc1ccccc1NS(=O)(=O)c1ccc(Cl)cc1 | n | n | n | n | x | n
CC(C)(C)c1cc(OC(=O)c2ccncc2)ccc1O | n | n | n | n | n | n
COc1cc([C@H]2[C@@H]3CCCC[C@]3(O)CCN2CC(=O)Nc2ccc(C)cc2C)ccc1O | n | n | n | n | x | n
CC1(C)C=Cc2c(c3c(c4c(=O)c(-c5ccc(O)cc5)coc24)OC(C)(C)CC3)O1 | n | n | 71 | n | n | n
CN(C)/C=N/C(=S)Nc1ccc(Cl)cc1 | n | n | n | n | n | n
S=C(NCc1ccco1)N1CCN(c2ccccc2Cl)CC1 | n | n | 72 | n | n | n
CCn1c2c(c(=N)c3c1CCC3)CCC2 | n | n | n | n | n | n
CCC1CCCCN1CC(=O)Nc1cc(OC)c(OC)cc1C#N (stereo not given) | n | n | n | n | n | n
Cc1ccc(C)c(OCCSc2nnc(C)c(=O)[nH]2)c1 | n | n | n | n | n | n
CCCOC(=O)c1c(NC(=O)CSc2nc(-c3ccco3)cc(C(F)(F)F)n2)sc(C(=O)OC)c1C | n | 8.8 | n | n | x | n
COC(=O)C(Cc1ccc(OC(=O)c2ccccc2C)cc1)N1Cc2ccccc2C1=O (stereo not given) | n | 8.9 | n | n | x | n
Cc1cc2cc(CCNC(=O)c3ccc(Br)o3)c(=O)[nH]c2cc1C | n | n | 96 | n | x | n
CCSc1nnc(NC(=O)CSc2nnc(-c3c[nH]c4ccccc34)n2CC)s1 | n | n | n | n | x | n
Cc1cc(C)n(CC(O)CN2c3ccccc3Sc3ccccc32)n1 (stereo not given) | n | n | 73 | n | x | n
CN(C)C(=O)C1C2NC(=S)N(c3cccc(Cl)c3)C1(C)Oc1ccc(Cl)cc12 (stereo not given) | n | n | n | n | n | n
Cc1cccc(CN2CCN(C(c3ccccc3)c3ccc(Cl)cc3)CC2)c1 (stereo not given) | n | n | 65.8 | n | n | n
CCOc1ccc(NC(=O)COC(=O)C2(C)CC2(Cl)Cl)c([N+](=O)[O-])c1 (stereo not given) | n | 9.1 | n | n | n | n
CCOC(=O)N1CCN(S(=O)(=O)c2cccc3ccc(C)nc23)CC1 | n | n | n | n | x | n
SMILES | p47phox inh | RAM network inh | WT yeast gro inh | Hck-Nef inh | Biofilm kill mix | Arbovirus anti
Cc1cc(NCCCCO)n2c(nc3ccccc32)c1C#N | n | n | n | 59 | x | n
Cc1ccc(C#CC(C)(O)C(C)(C)C)cn1 (stereo not given) | n | x | x | n | n | x
C/C(C/C(C)=C1/SC(=S)NC1=O)=C1\SC(=S)NC1=O | n | n | n | 75 | n | 33
COc1ccc(C(=O)N2CC3(C)CC2CC(C)(C)C3)cc1 (stereo not given) | 56.2 | n | n | n | x | n
COc1ccc(/C=C\C(=O)NCc2ccc3[nH]c(C)cc3c2)cc1OC | n | 10 | n | n | n | n
CCOc1ccc(-n2cc(-c3ccccc3)c3c(N4CCOCC4)ncnc32)cc1 | n | n | 59 | n | n | n
CCOC(=O)COc1c(Br)cc(/C=C2\SC(=O)N(CC(=O)N3CCCC3)C2=O)cc1OC | n | 10.7 | n | n | x | n
COC(=O)c1nc2ccccn2c1F | n | n | n | n | n | n
COc1ccc(Cn2c(-c3ccc(C)cc3)nc3c(c(=O)c4ccccc4n3C)c2=O)cc1 | n | 9.9 | n | n | n | n
COc1cccc(CNC(=O)Cn2cc3c(n2)CCCC3)c1 | n | n | n | n | x | n
NC(=O)c1cc(N)ccc1N1CCCC1 | 140 | n | n | n | x | n
Cn1c(-c2ccccc2)n[nH]c1=S | n | x | x | n | n | x
CCCn1c(SCC(=O)NC2CCCC(C)C2C)n[nH]c1=O (stereo not given) | n | n | n | n | x | n
O=C(NCCOCCNC(=O)OCc1ccccc1)OCc1ccccc1 | n | n | n | n | n | n
COC(=O)c1c(NC(=O)CN2CCC3(O)CCCCC3C2c2ccc(OC)cc2OC)sc(C)c1C (stereo not given) | n | n | 59 | n | n | n
Cc1ccc(O)c(C(=O)c2cnn(C(=O)COc3ccccc3C#N)c2)c1 | 32 | x | x | n | n | x
CC1CCCCC1NC(=O)/C(C#N)=C/c1ccccc1F (stereo not given) | n | n | 72.6 | n | n | n
O=C1c2ccccc2C(=O)N1CC(O)CNc1ccc(Br)cc1 (stereo not given) | n | n | n | n | n | n
O=P(OC1CCCCC1)(OC1CCCCC1)C(O)c1ccccc1 (stereo not given) | n | n | n | n | x | n
O=C(Cn1c(=O)oc2cc(S(=O)(=O)N3CCCC3)ccc21)Nc1ccccc1Br | n | x | x | n | n | x
CCN1C(=O)C2(C(C#N)=C(N)Oc3c2c(C)nn3-c2ccccc2)c2ccccc21 (stereo not given) | n | n | x | n | x | n
Nn1c(Cc2cccc3ccccc23)nnc1SCCOc1ccc(Br)cc1 | n | n | 68 | n | n | n
CCC(C)(C)c1nnc(NC(=O)c2ccc([N+](=O)[O-])cc2)s1 | n | n | n | n | x | n
COc1ccc(C(=O)Nc2ccc(Cl)cc2C(=O)NCc2ccco2)cc1 | n | n | n | n | n | n
COc1ccc2c3c(cccc13)C(=O)N(O)C2=O | n | n | n | n | n | n
SMILES | p47phox inh | RAM network inh | WT yeast gro inh | Hck-Nef inh | Biofilm kill mix | Arbovirus anti
COc1ccc2nc(N3C(=O)CC(Cc4cc(C)cc(C)c4)C3=O)sc2c1 (stereo not given) | n | n | n | n | x | 39.4
Cc1cc(S(=O)(=O)NCc2ccccc2)ccc1OCC(=O)Nc1cccc([N+](=O)[O-])c1 | n | 11 | n | n | n | n
CCn1c(-c2cc(-c3cc(C)ccc3C)nc3ccccc23)n[nH]c1=S | n | n | n | n | n | n
COc1ccc(C(=O)/C=C/c2ccccc2OC)c(OC(=O)c2ccc([N+](=O)[O-])cc2)c1 | x | x | x | n | x | x
Clc1ccc(OCc2nnc(-c3ccccc3Br)o2)cc1 | n | n | n | n | x | n
CCOC(=O)N1CCN(Cc2cc(Cl)c3cccnc3c2O)CC1 | n | n | n | n | n | n
COc1ccccc1C1(CC(=O)N2CCCCC2)CCOC(C(C)C)C1 (stereo not given) | n | n | n | n | x | n
